Source: PubChem
Only some compounds are listed: those with a hit (about 2.9% of all), similar ones and a draw of the others.
NS3 helicase inh = inhibitors of HCV NS3 helicase, primary screen, biochemical, Cy5 molecular beacon fluorescence; 290,000 tested, 0.56% active; AID 1800, 2009; inhibition, % at 10.9 µM; Hepatitis C virus NS3 helicase; NS3 helicase DNA unwinding;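 active means inhibition above the mean of all tested compounds plus 3 SD, set per campaign, cut at about 35% in these data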;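 further: 0% = DMSO wells and 100% = thioflavine S control wells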
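System: Hepatitis C virus NS3 helicase domain fragment enzyme | Reagent: Annealed dual-labelled DNA beacon duplex, ATP-started | Compound dosing: 10.9 µM single point, 0.8% DMSO | Incubation: 1 h reaction at 25 °C, ATP-initiated | Technique: Cy5 fluorescence | Evaluation: Percent inhibition from t60/t0 fluorescence ratio | Benchmarks: Low DMSO, high thioflavine S at 110 µM | Replication: Singlicate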
PRMT1 inh = PRMT1 methyltransferase inhibitors, primary screen, biochemical, fluorescence polarization; recombinant PRMT1, activity-based probe fluorescence polarization; Protein arginine N-methyltransferase 1 (Homo sapiens), Q99873; AID 652257, 2013; inhibition, % at 2.79 µM; 370,000 tested, 1.3% active;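 active means inhibition above about 21% made by adding two undisclosed values, limit read from the data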
Target sequence (Q99873 whole entry, looked up): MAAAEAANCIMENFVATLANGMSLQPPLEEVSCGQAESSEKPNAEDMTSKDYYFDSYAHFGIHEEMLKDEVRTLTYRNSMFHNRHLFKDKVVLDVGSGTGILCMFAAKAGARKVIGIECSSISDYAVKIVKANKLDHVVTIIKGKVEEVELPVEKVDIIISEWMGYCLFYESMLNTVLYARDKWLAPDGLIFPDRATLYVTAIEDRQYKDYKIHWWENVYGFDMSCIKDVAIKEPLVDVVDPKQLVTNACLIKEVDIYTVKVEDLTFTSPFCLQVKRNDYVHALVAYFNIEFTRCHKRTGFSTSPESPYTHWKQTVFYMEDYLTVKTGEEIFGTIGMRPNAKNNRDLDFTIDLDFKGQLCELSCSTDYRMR
ABHD5-PLIN5 inh = ABHD5-PLIN5 interaction inhibitors, primary screen, cell lysate, split luciferase complementation, luminescence; Perilipin-5 (Homo sapiens) + 1-acylglycerol-3-phosphate O-acyltransferase ABHD5 (Homo …; Split G. princeps luciferase complementation, 4 h; inhibition, % at 4 µM; 360,000 tested, 0.78% active;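 active means inhibition above the mean inhibition across every tested compound plus 3 SD, cut at about 22% in these data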;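 further: 0% = DMSO only wells and the 100% control is not disclosed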
APOBEC3A inh = APOBEC3A ssDNA deaminase inhibitors, primary screen, selectivity assay for APOBEC3G inhibitor project, biochemical, FAM/TAMRA oligo cleavage fluorescence. 330,000 tested, 0.41% active. DNA dC->dU-editing enzyme APOBEC-3A (Homo sapiens), P31941. inhibition, % at 20 µM. recombinant A3A, FAM/TAMRA ssDNA deamination fluorescence. AID 493011, 2011;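 active means at least 40% inhibition at 20 µM here, with at most 30% in a related deaminase screen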;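 further: plate controls were A3A with DMSO for no effect and wells lacking A3A enzyme for full effect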
Target sequence (P31941 whole entry, looked up): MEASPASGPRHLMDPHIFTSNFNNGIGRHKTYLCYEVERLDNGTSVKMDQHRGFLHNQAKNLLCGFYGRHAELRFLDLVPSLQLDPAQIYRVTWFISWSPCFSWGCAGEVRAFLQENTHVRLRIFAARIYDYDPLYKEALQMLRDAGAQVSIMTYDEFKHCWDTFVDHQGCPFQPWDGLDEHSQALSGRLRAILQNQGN
HCV core dimer = inhibitors of HCV core protein dimerization, primary screen, biochemical, TR-FRET, high-throughput; TR-FRET GST/Flag-core106 dimerization, 1536-well; inhibition, % at 5 µM; 300,000 tested, 0.33% active; AID 1899, 2009;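 active means inhibition above the mean of all tested compounds plus 3 SD, set per screening campaign, cut at about 45% in these data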
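Material: GST/Flag-tagged HCV core106 proteins. Incubation: 4 h, 22.5 °C incubation. Read-out basis: inhibition (%) from 671 over 617 nm ratio. Measured by: TR-FRET, excitation 340 nm, emission 617 and 671 nm.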
APOBEC3G inh = APOBEC3G DNA deaminase inhibitors, primary screen, biochemical, fluorescence, single-stranded DNA substrate, uHTS; 330,000 tested, 0.28% active; recombinant A3G, ssDNA deamination FAM/TAMRA fluorescence; inhibition, % at 20 µM; DNA dC->dU-editing enzyme APOBEC-3G (Homo sapiens), Q9HC16;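 active means inhibition of at least 40% at 20 µM, with no more than 30% in the related APOBEC3A deaminase screen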;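 further: plate controls were DMSO wells with A3G for no effect and wells lacking A3G enzyme for full effect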
PRMT1 inh conf = PRMT1 methyltransferase inhibitors, confirmation, biochemical, fluorescence polarization, triplicate. shares compounds with PRMT1 inh. recombinant His-PRMT1, activity-based probe fluorescence polarization. inhibition, % at 2.79 µM. 3,300 tested, 42% active. AID 687036, 2013;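 active means mean inhibition across replicates above the hit cutoff derived for the earlier primary screen, cut at about 22% in these data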
* = called active by the depositor; · = no result given.

SMILES	NS3 helicase inh	PRMT1 inh	ABHD5-PLIN5 inh	APOBEC3A inh	HCV core dimer	APOBEC3G inh	PRMT1 inh conf
COc1ccc(-n2c(C)ccc2-c2ccccc2)cn1	-7	56*	1	-5	10	-4	14
CCn1c(-c2ccccc2)csc1=Nc1ccc(O)cc1	7	4	3	-1	-1	1	·
Cc1cc(C2=NNC(=NC3CC3)SC2)c(C)n1-c1ccccc1F	-7	36*	-14	-1	27	-3	14
O=C(NNc1nc2cc3c(cc2s1)OCCO3)c1ccc(F)cc1	2	33*	-6	-3	1	-5	-1
COc1ccccc1/C=C/C(=O)/C=C/c1ccccc1O	1	8	11	·	·	·	·
CCOC(=O)N1C(=O)C[C@](Sc2ccc(OC)cc2)(C(=O)N2CCOCC2)[C@H]1c1ccc(OC)cc1	·	47*	·	·	·	·	43*
O=C(Nc1ccc(Cl)cc1)C(Cl)C(=O)c1ccccc1 (centres undefined)	5	77*	16	-5	9	-8	78*
COc1ccccc1NC(=O)CSC(N)=O	8	81*	-8	0	-1	-2	93*
Cc1ccc(/C=N/N2CCN(Cc3ccc(Cl)cc3)CC2)o1	-1	42*	21	-3	2	-5	-7
FC(F)(F)c1ccc(Cl)c(-n2c(-c3cc(C4CC4)[nH]n3)n[nH]c2=S)c1	-10	3	-7	-6	0	6	·
COc1ccccc1N1CCN(Cc2cc(=O)n3ccsc3n2)CC1	1	0	0	-3	2	-6	·
CCOC(=O)C1=C(N)n2c(s/c(=C\c3ccco3)c2=O)=C(C(=O)OC(C)C)C1c1ccco1 (centres undefined)	32	43*	-2	1	3	-4	6
CCc1cc2c(SCC(=O)NC3CCCC3)ncnc2s1	·	-3	9	·	·	·	·
Cc1ccc(S(=O)(=O)N2CCCC2)cc1C(=O)NCCOc1ccccc1	·	-2	4	4	·	0	·
Cc1ccc(-c2csc(NS(=O)(=O)c3cccc(F)c3)n2)o1	·	54*	21	17	·	36	21
CCC1CCc2c(c3ccccc3[nH]c2=O)O1 (centres undefined)	2	0	5	0	-4	-2	·
CCOc1cc(/C=C2\SC(=S)N(C(C(=O)O)c3ccccc3)C2=O)ccc1O (centres undefined)	32	25*	2	-4	0	-2	-3
O=C1C(CSCc2ccccc2)NC(=S)N1c1ccccc1 (centres undefined)	-10	27*	-5	-1	5	-4	68*
CN=c1scc(-c2ccc([N+](=O)[O-])cc2)n1/N=C/c1ccco1	11	1	1	-3	22	-6	·
CCCCc1ccc(CC(=O)Nc2cc(S(=O)(=O)N3CCOCC3)ccc2O)cc1	·	32*	-15	-2	·	-2	13
COc1cc(C2Nc3ccccc3C(=O)N2c2ccccc2OC)ccc1O (centres undefined)	5	0	-7	-1	1	-3	·
NC(=O)CSc1nnc(-c2ccccn2)n1Cc1ccco1	6	0	0	2	-5	0	·
CNc1ccc(Br)cc(C(=O)/C=C/c2cccc(OC)c2OC)c1=O	32	30*	21	20	0	13	18
CCN(c1ccc(NS(=O)(=O)c2cc(Cl)ccc2Cl)cc1)C(C)C	-3	32*	-9	2	13	-8	12
COc1ccc2cc(C(c3nnnn3C(C)(C)C)N3CCSCC3)c(=O)[nH]c2c1 (centres undefined)	-4	34*	-25	2	1	0	-6
SMILES	NS3 helicase inh	PRMT1 inh	ABHD5-PLIN5 inh	APOBEC3A inh	HCV core dimer	APOBEC3G inh	PRMT1 inh conf
O=c1c2ccccc2oc2ccccc12	·	-2	1	·	·	·	·
CNc1c(NS(=O)(=O)c2ccc(C3CCCCC3)cc2)c(=O)oc2ccccc12	-7	0	-4	5	-3	1	·
CCC(=O)NNc1nc2c(F)cccc2s1	-2	49*	-3	1	-2	-5	0
CCOc1ccc(N2C(=O)CC(N3CCC(O)(c4ccc(Br)cc4)CC3)C2=O)cc1 (centres undefined)	2	56*	4	-8	-5	-7	-1
O=C1NC[C@@H](CCCCN2C[C@H](Cc3ccc(O)cc3)N(Cc3ccccc3)C(=O)C2=O)N(Cc2ccccc2)C1=O	·	-2	-6	·	·	·	·
O=C(CSC1=NNC(c2ccccn2)S1)Nc1cccc(Cl)c1 (centres undefined)	-3	61*	-15	0	0	0	41*
COc1ccc2ccccc2c1C1CC(=O)N2CN(C3CCCCC3)CSC2=C1C#N (centres undefined)	31	20	-3	-5	19	-9	·
CCCCN1CC(COc2ccc(OC)cc2)OCCS1(=O)=O (centres undefined)	·	-4	·	·	·	·	·
COc1cccc2[nH]c3ccccc3c(=O)c12	2	·	-6	-6	4	-6	·
Cc1ccc(C2=N/C(=C\c3coc4ccccc4c3=O)C(=O)O2)cc1	·	37*	·	·	·	·	1
COc1ccc(CCNC(=O)c2cnn3c(C(F)F)cc(C)nc23)cc1OC	4	30*	-1	-3	10	-8	0
CN(NC(=O)/C=C/C(=O)O)c1ncc(C(F)(F)F)cc1Cl	-4	35*	-4	-2	0	-2	6
Oc1ccccc1C(=S)N1CCCCCC1	10	4	-3	3	-2	-1	·
COCCNC(=O)c1ccc(C)c(S(=O)(=O)Nc2ccc(C)cc2)c1	8	36*	-1	5	-1	2	0
Cc1ccc(NC(=O)c2cnccn2)nc1	2	-1	4	-1	·	-4	·
COc1ccc(/C(C)=N/NC(=O)CNC(=O)c2cccnc2)cc1OC	3	1	-3	2	-1	-6	·
C#CCOCCOCCOCCNc1nc(N2CCOCC2)nc(N2CCN(C(=O)CCCCCCCCCCNC(=O)Cn3cc(CCCCCN)nn3)CC2)n1	·	4	3	-1	-1	-7	·
